Measurements as given in ChEMBL document CHEMBL4330127, “Discovery of Novel Pyruvate Dehydrogenase Kinase 4 Inhibitors for Potential Oral Treatment of Metabolic Diseases” (J Med Chem, 2019).
Active and inactive are the calls of the source. The rule behind the calls is not given here.

Assays:
RKO [1] = experiment: Induction of apoptosis in human RKO cells assessed as necrotic cells at 10 uM after 24 hrs by Annexin V/propidium iodide staining based flow cytometry (reference value: 0.56%); assay type: functional
[2] = Clearance in rat at 5 mg/kg, iv; assay type: ADME, organism-based; details: in vivo
In short: (§1)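 Male rats given a single dose, 5 mg/kg intravenously or 10 mg/kg orally. Plasma PK parameters were reported as mean ± SD: AUCt, AUC∞, Cmax, Tmax, T1/2, CL, Vss and oral bioavailability F.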

RKO [3] = experiment: Induction of apoptosis in human RKO cells assessed as live cells at 10 uM after 24 hrs by Annexin V/propidium iodide staining based flow cytometry (reference value: 82.4%); assay type: functional
[4] = AUC (0 to infinity) in rat at 5 mg/kg, iv; assay type: ADME, organism-based; parameters: dose 5 mg/kg, route intravenous, time infinity; details: in vivo; in short: as §1
HCT-116 [5] = experiment: Induction of apoptosis in human HCT116 cells assessed as live cells at 25 uM after 24 hrs in presence of oxaliplatin by Annexin V/propidium iodide staining based flow cytometry (reference value: 57.3%); assay type: functional
RKO [6] = experiment: Cell cycle arrest in human RKO cells assessed as accumulation at G2/M phase at 25 uM after 24 hrs in presence of oxaliplatin propidium iodide staining based flow cytometry (reference value: 39.2%); assay type: functional
In short: (§2)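 HCT116 and RKO cells were treated with compound alone or with oxaliplatin for 24 h before harvest. Cells were stained with propidium iodide, and DNA content was analysed by flow cytometry. Cell-cycle phase populations, including sub-G1, are given as percentages.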

HCT-116 [7] = experiment: Induction of apoptosis in human HCT116 cells assessed as necrotic cells at 25 uM after 24 hrs in presence of oxaliplatin by Annexin V/propidium iodide staining based flow cytometry (reference value: 21.2%); assay type: functional
HCT-116 [8] = experiment: Induction of apoptosis in human HCT116 cells assessed as early apoptotic cells at 25 uM after 24 hrs in presence of oxaliplatin by Annexin V/propidium iodide staining based flow cytometry (reference value: 7.31%); assay type: functional
HCT-116 [9] = experiment: Induction of apoptosis in human HCT116 cells assessed as increase in Bax expression at 10 to 50 uM after 24 hrs by Western blot analysis; assay type: functional, cell-based
In short: (§3)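 HCT116 and RKO cells given a range of compound doses for 24 h; lysates probed by Western blot for apoptosis-related proteins (p53, BAX, BCLxL).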

HCT-116 [10] = experiment: Cell cycle arrest in human HCT116 cells assessed as accumulation at G1/G0 phase at 10 uM after 24 hrs propidium iodide staining based flow cytometry (reference value: 42%); assay type: functional; in short: as §2
HCT-116 [11] = experiment: Cell cycle arrest in human HCT116 cells assessed as accumulation at G1/G0 phase at 25 uM after 24 hrs in presence of oxaliplatin propidium iodide staining based flow cytometry (reference value: 41.3%); assay type: functional; in short: as §2
CYP3A = CYP3A (Homo sapiens, UniProt P08684+P20815+P24462+Q9HB55); experiment: Inhibition of CYP3A in human liver microsomes assessed as reduction in midazolam 1'-hydroxylation by tandem mass spectrometry analysis; assay type: ADME; details: probe midazolam (1'-hydroxylation)
In short: (§4)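 Pooled human liver microsomes; test compound at final 0–50 μM in a cocktail incubation with probe substrates: midazolam 1′-hydroxylation (CYP3A), SN-38 glucuronidation (UGT1A1), trifluoperazine N-glucuronidation (UGT1A4), mycophenolic acid glucuronidation (UGT1A9), naloxone 3-glucuronidation (UGT2B7). Metabolites measured by tandem MS; IC50 determined; duplicate.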

RKO [12] = experiment: Cell cycle arrest in human RKO cells assessed as accumulation at S phase at 25 uM after 24 hrs in presence of oxaliplatin propidium iodide staining based flow cytometry (reference value: 4.5%); assay type: functional
[13] = Oral bioavailability in rat at 10 mg/kg; assay type: ADME, organism-based; details: in vivo
RKO [14] = experiment: Cell cycle arrest in human RKO cells assessed as accumulation at G2/M phase at 10 uM after 24 hrs propidium iodide staining based flow cytometry (reference value: 23.3%); assay type: functional; in short: as §2
[15] = molecular target: UDP-glucuronosyltransferase 2B7 (Homo sapiens, UniProt P16662); experiment: Inhibition of UGT2B7 in human liver microsomes assessed as reduction in naloxone 3-glucuronidation by tandem mass spectrometry analysis; assay type: ADME; in short: as §4
RKO [16] = experiment: Cell cycle arrest in human RKO cells assessed as accumulation at G2/M phase at 50 uM after 24 hrs propidium iodide staining based flow cytometry (reference value: 23.3%); assay type: functional; in short: as §2
RKO [17] = experiment: Induction of apoptosis in human RKO cells assessed as early apoptotic cells at 25 uM after 24 hrs in presence of oxaliplatin by Annexin V/propidium iodide staining based flow cytometry (reference value: 6.33%); assay type: functional
[18] = Metabolic stability in rat liver microsomes assessed as parent compound remaining after 30 mins by LC-MS/MS analysis; assay type: ADME, Microsome; details: read-out: Stability
RKO [19] = experiment: Induction of apoptosis in human RKO cells assessed as live cells at 25 uM after 24 hrs by Annexin V/propidium iodide staining based flow cytometry (reference value: 82.4%); assay type: functional
RKO [20] = experiment: Induction of apoptosis in human RKO cells after 24 hrs by Annexin V/propidium iodide staining based flow cytometry; assay type: functional, cell-based
RKO [21] = experiment: Cell cycle arrest in human RKO cells assessed as accumulation at G2/M phase at 25 uM after 24 hrs propidium iodide staining based flow cytometry (reference value: 23.3%); assay type: functional; in short: as §2
[22] = molecular target: [Pyruvate dehydrogenase (acetyl-transferring)] kinase isozyme 4, mitochondrial (Homo sapiens, UniProt Q16654); experiment: Inhibition of PDK4 (unknown origin)
RKO [23] = experiment: Induction of apoptosis in human RKO cells assessed as live cells at 25 uM after 24 hrs in presence of oxaliplatin by Annexin V/propidium iodide staining based flow cytometry (reference value: 86.4%); assay type: functional
RKO [24] = experiment: Antiproliferative activity against human RKO cells up to 50 uM up to 72 hrs by CCK8 assay; assay type: functional, cell-based
In short: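 HCT116 and RKO cells were treated with compound alone or with oxaliplatin and grown for 0–72 h. Viability was read by CCK-8 colorimetry at 450 nm.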

HCT-116 [25] = experiment: Cell cycle arrest in human HCT116 cells assessed as accumulation at G2/M phase at 10 uM after 24 hrs propidium iodide staining based flow cytometry (reference value: 22.2%); assay type: functional; in short: as §2
Mus musculus = experiment: Antiallergic activity in mouse model of IgE/antigen-stimulated passive cutaneous anaphylaxis assessed as Evans blue exudation at 50 mg/kg, ip administered as single dose for 1 hr treated at 24 hrs post anti-DNP IgE treatment followed by DNP-HSA/Evans blue addition and measured after 1 hr (reference value: 149 +/- 16.9 ug/ml); assay type: functional
RKO [26] = experiment: Cell cycle arrest in human RKO cells assessed as accumulation at G1/G0 phase at 25 uM after 24 hrs propidium iodide staining based flow cytometry (reference value: 39.9%); assay type: functional; in short: as §2
RKO [27] = experiment: Induction of apoptosis in human RKO cells assessed as late apoptotic cells at 25 uM after 24 hrs in presence of oxaliplatin by Annexin V/propidium iodide staining based flow cytometry (reference value: 7.02%); assay type: functional
RKO [28] = experiment: Induction of apoptosis in human RKO cells assessed as increase in Bax expression at 10 to 50 uM after 24 hrs by Western blot analysis; assay type: functional, cell-based; in short: as §3
HCT-116 [29] = experiment: Cell cycle arrest in human HCT116 cells assessed as accumulation at sub-G1 phase at 10 uM after 24 hrs propidium iodide staining based flow cytometry (reference value: 17.8%); assay type: functional; in short: as §2
[30] = Half life in rat at 5 mg/kg, iv; assay type: ADME, organism-based; details: in vivo
HFL1 = experiment: Cytotoxicity against HFL1 cells; assay type: cell-based; details: Homo sapiens

Sequence of UDP-glucuronosyltransferase 2B7 (P16662 whole entry): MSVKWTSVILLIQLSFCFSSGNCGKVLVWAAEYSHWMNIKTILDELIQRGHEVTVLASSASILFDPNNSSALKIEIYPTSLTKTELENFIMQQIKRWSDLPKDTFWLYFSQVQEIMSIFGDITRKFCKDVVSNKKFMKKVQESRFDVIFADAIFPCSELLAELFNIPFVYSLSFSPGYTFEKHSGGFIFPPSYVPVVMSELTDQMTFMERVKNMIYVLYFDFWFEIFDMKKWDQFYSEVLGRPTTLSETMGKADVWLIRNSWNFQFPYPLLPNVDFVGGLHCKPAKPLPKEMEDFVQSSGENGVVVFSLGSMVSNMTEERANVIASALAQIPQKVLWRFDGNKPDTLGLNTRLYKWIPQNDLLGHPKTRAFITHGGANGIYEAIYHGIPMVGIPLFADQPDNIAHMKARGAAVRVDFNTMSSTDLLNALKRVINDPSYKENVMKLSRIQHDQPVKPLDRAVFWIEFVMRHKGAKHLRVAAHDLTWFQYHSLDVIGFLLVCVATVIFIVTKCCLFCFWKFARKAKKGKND
Sequence of [Pyruvate dehydrogenase (acetyl-transferring)] kinase isozyme 4, mitochondrial (Q16654 whole entry): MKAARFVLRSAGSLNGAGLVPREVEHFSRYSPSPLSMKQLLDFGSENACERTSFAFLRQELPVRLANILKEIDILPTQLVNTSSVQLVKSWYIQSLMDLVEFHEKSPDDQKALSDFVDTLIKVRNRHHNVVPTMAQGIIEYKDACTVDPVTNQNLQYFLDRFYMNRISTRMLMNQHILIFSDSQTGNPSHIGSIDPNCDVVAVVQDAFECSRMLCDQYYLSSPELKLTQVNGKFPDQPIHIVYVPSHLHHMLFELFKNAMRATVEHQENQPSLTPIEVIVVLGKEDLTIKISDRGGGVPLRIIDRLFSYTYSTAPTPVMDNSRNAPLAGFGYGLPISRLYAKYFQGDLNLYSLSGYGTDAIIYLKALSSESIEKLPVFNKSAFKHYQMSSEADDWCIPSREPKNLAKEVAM

In the case of Cl.O=C1c2ccccc2C(=O)c2c1cccc2-c1cnn(C2CCNCC2)c1, the Activity (RKO [1]) is reported as 0.89%, the clearance [2] is reported as 11.4 mL/min/kg and the Activity (RKO [3]) is reported as 82.8%. For the same compound, the AUC(0-inf) [4] was 7610 ng·h/mL, the Activity (HCT-116 [5]) was 44.6% and the Activity (RKO [6]) was 19.2%. For the same compound, the Activity (HCT-116 [7]) was 25.9%, the Activity (HCT-116 [8]) was 7.7% and the Activity (HCT-116 [9]) was “Active”. The Activity (HCT-116 [10]) was 41.6%, the Activity (HCT-116 [11]) was 17.8% and the IC50 (CYP3A) was 36.6 µM. The Activity (RKO [12]) was 5.2%, the bioavailability [13] was 63.6% and the Activity (RKO [14]) was 18.1%. The IC50 [15] was greater than 50 µM, the Activity (RKO [16]) was 2.8% and the Activity (RKO [17]) was 24.4%. For the same compound, the remaining at 0.5 h [18] was 67.8%, the Activity (RKO [19]) was 36.7% and the Activity (RKO [20]) was “Dose-dependent effect”. It also gave an Activity (RKO [21]) of 21.6%, an IC50 [22] of 0.084 µM and an Activity (RKO [23]) of 36.8%. For the same compound, the Activity (RKO [24]) was “Active”, the Activity (HCT-116 [25]) was 14.9% and the Activity (Mus musculus) was 49.9 µg/mL. For the same compound, the Activity (RKO [26]) was 13.7%, the Activity (RKO [27]) was 33.8% and the Activity (RKO [28]) was “Active”. For the same compound, the Activity (HCT-116 [29]) was 14.4%, the half-life [30] was 7.06 h and the IC50 (HFL1) was 36.5 µM.
